Assay results published in PMC4827638 (Preventive Nutrition and Food Science, 2016).
Marks after values point to notes of the source that are not given here.

What was measured:
Assay type in all cases: biochemical
NO radical = details: nitrite scavenging effect, 520 nm; triplicate
Summary of the method: (§1)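 Absorbance endpoint assays, read on a UV-visible spectrophotometer (H2O2 assay on a microplate reader). Percent scavenging was measured across a series of sample concentrations. IC50 was taken from a graph of inhibition percentage versus sample concentration. Triplicate analyses, reported as mean±SD.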

[1] = OH radical scavenging activity; details: absorbance at 520 nm; triplicate
Summary of the method: as §1

[2] = H2O2 radical scavenging activity; details: 405 nm; triplicate
Summary of the method: as §1

superoxide = details: xanthine-XO method, 560 nm; triplicate
Summary of the method: as §1

xanthine oxidase (XO) = xanthine oxidase (XO) (Bos taurus, UniProt P80457); assay: XO inhibitory activity
Sequence of xanthine oxidase (XO) (P80457 whole entry): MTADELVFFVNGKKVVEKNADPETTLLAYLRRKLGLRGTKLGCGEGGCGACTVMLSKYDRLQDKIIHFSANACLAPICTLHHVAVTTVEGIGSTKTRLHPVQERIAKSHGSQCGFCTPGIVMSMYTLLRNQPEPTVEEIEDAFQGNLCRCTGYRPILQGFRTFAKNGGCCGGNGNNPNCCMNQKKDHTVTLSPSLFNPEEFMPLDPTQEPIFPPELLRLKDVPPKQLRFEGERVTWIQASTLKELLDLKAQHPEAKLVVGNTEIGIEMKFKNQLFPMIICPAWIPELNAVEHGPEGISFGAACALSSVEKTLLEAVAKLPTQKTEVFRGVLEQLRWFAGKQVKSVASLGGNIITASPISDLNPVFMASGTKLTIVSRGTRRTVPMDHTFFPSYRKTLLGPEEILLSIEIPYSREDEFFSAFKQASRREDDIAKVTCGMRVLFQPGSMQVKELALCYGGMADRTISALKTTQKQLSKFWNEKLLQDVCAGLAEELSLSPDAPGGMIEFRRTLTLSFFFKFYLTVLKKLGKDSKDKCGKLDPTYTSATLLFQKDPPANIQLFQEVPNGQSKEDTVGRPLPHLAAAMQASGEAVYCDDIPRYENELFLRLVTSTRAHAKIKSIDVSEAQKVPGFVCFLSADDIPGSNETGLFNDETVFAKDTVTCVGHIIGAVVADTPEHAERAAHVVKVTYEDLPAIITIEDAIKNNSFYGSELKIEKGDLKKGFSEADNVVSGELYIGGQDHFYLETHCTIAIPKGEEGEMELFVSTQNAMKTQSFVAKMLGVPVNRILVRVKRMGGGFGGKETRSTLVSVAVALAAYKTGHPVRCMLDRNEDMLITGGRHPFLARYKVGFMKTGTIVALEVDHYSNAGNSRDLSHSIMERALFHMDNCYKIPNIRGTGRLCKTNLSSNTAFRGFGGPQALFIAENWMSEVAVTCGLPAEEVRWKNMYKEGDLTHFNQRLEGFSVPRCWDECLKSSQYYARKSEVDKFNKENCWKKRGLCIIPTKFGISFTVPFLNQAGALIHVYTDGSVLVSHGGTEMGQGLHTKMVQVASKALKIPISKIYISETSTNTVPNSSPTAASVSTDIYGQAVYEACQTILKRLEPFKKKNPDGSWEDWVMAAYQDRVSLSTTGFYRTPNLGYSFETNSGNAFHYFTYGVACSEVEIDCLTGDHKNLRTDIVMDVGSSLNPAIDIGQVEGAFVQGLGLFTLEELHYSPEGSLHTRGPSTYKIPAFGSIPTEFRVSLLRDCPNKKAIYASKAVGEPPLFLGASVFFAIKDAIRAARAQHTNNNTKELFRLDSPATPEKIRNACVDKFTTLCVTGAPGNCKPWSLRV

tyrosinase = assay: Tyrosinase inhibitory activity; details: L-DOPA substrate, 25°C, 2 min, pH 6.8; mean±SD

Row | Structure (SMILES) | IC50 of NO radical scavenging activity (NO radical) [µg/mL] | IC50 of OH radical scavenging activity [1] [µg/mL] | IC50 of H2O2 radical scavenging activity [2] [µg/mL] | IC50 of O2 radical scavenging activity (superoxide) [µg/mL] | IC50 (xanthine oxidase (XO)) [µM] | IC50 Tyrosinase inhibition (tyrosinase)
1 | COc1ccc(O)c(C(C)(C)C)c1 [BHA, butylated hydroxyanisole] | 40.54 | 37.22 | 22.47 | 68.45 | – | –
2 | CC1=C(O)C(=O)C(C)(O)S1 (stereo not drawn) [Thiacremonone, 2,4-dihydroxy-2,5-dimethyl-thiophene-3-one] | 81.53 | 92.50 | 12.60 | 65.05 | 246 | 101.931±2.601^a μg/mL
3 | Cc1c(C)c2c(c(C)c1O)CC[C@@](C)(CCC[C@H](C)CCC[C@H](C)CCCC(C)C)O2 [α-tocopherol] | 15.72 ± 1.22 | 12.93 ± 1.64 | 39.40 ± 0.77 | 84.92 ± 2.34 | – | –
4 | O=C1O[C@H]([C@@H](O)CO)C(O)=C1O [ascorbic acid, Ascorbic acid] | 122.64 | 104.93 | 42.42 | 99.43 | – | –
